pIC50: −log10 of the molar value. Active and inactive are the calls of the source. No cut-off for these calls is given here.
Tests used:
MDA-MB-435 [1] = assay: Antitumor activity against human MDA-MB-435 cells xenografted in athymic nude mouse assessed as reduction of tumor burden at 10 mg/kg, ip for 9 days followed by 20 mg/kg, ip for 5 days followed by 40 mg/kg, ip for 12 days; assay type: functional, organism-based
Outline: (§1)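 Athymic nude mice were inoculated s.c. on the rear flank with 1.5 × 10⁶ log-phase MDA-MB-435 cells. At ~100 mm³ average tumor volume, mice were randomized (n = 8) to vehicle (10% DMSO/90% sesame oil) or drug, given i.p. once daily, dosed by group mean body weight. Caliper tumor measurements were taken twice weekly, volume = d²×D/2; mice were followed 17 days after dosing ended, with body weight monitored.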

MDA-MB-435 [2] = assay: Induction of apoptosis in human MDA-MB-435 cells assessed as apoptotic cells at 10 uM after 24 hrs using by annexin V and propidium iodide staining by flow cytometry relative to control; assay type: functional
Outline: (§2)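 Treatment was 10 μM for 24 and 48 h, with an untreated 48 h control run in parallel. Floating and adherent cells were pooled and stained with annexin V-FITC/propidium iodide, then read by flow cytometry (FITC and PE channels). Quadrants: annexin−/PI− viable; annexin+/PI− early apoptotic; annexin+/PI+ late apoptotic; lower right necrotic/debris.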

Mus musculus [3] = assay: Toxicity in human MDA-MB-435 cells xenografted athymic nude mouse assessed as change in doy weight at 10 mg/kg, ip for 9 days followed by 20 mg/kg, ip for 5 days followed by 40 mg/kg, ip for 12 days; assay type: organism-based; settings: in vivo; outline: as §1
Mus musculus [4] = assay: Toxicity in human MDA-MB-435 cells xenografted athymic nude mouse assessed as histological changes in organ at 10 mg/kg, ip for 9 days followed by 20 mg/kg, ip for 5 days followed by 40 mg/kg, ip for 12 days; assay type: organism-based; settings: in vivo
MDA-MB-435 [5] = assay: Cytotoxicity against human MDA-MB-435 cells at 1 uM after 24 hrs using crystal violet staining by colony formation assay; assay type: functional, cell-based
Outline: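 Cells were plated at 1000 per well, attached overnight, and exposed to 1 μM for 24 h. They were then washed and grown in fresh medium for 8–10 days until colonies formed, fixed in 1% glutaraldehyde for 30 min, and stained with 2% crystal violet for 30 min. Vehicle was DMSO.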

UMUC3 = assay: Cytotoxicity against human UM-UC-3 cells after 72 hrs by MTT assay; assay type: functional, cell-based; settings: UMUC3, 72 h
Outline: (§3)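 Cells were attached overnight, then continuously exposed to drug for 72 h. MTT (0.5 mg/mL final) was added for 4 h at 37 °C, formazan dissolved in DMSO, and A570 read; all in triplicate. IC50 came from log(concentration) vs % cells killed. Media: RPMI-1640 for HT29, HCT116 p53+/+ and p53−/−, and HEY; DMEM for MDA-MB-435 and UMUC3; all with 10% FBS, 37 °C, 5% CO₂.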

MDA-MB-435 [6] = assay: Cytotoxicity against human MDA-MB-435 cells after 72 hrs by MTT assay; assay type: functional, cell-based; settings: MDA-MB-435, 72 h; outline: as §3
MDA-MB-435 [7] = assay: Induction of apoptosis in human MDA-MB-435 cells assessed as pre-necrotic cells at 10 uM after 24 hrs using by annexin V and propidium iodide staining by flow cytometry relative to control; assay type: functional; outline: as §2
HCT-116 [8] = assay: Cytotoxicity against human HCT116 cells […] after 72 hrs by MTT assay; assay type: functional, cell-based; settings: HCT-116, 72 h; outline: as §3
HCT-116 [9] = assay: Cytotoxicity against p53 deficient human HCT116 cells […] after 72 hrs by MTT assay; assay type: functional, cell-based; settings: HCT-116, 72 h; outline: as §3
HT-29 = assay: Cytotoxicity against human HT-29 cells after 72 hrs by MTT assay; assay type: functional, cell-based; settings: HT-29, 72 h; outline: as §3
MDA-MB-435 [10] = assay: Increase of mitochondrial superoxide accumulation in human MDA-MB-435 cells at IC50 to 3 times IC50 after 24 hrs by flow cytometry; assay type: functional, cell-based
Outline: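 Cells were drug-treated at two concentrations for 24 h, then loaded with 5 μM MitoSOX Red for 10 min at 37 °C and washed three times in HBSS. Cells were either viewed by fluorescence microscopy or trypsinized, washed twice in HBSS and read by flow cytometry; untreated cells served as control.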

5637 = assay: Cytotoxicity against human 5637 cells after 72 hrs by MTT assay; assay type: functional, cell-based; settings: Homo sapiens, 5637, 72 h
HEY = assay: Cytotoxicity against human HEY cells after 72 hrs by MTT assay; assay type: functional, cell-based; outline: as §3
MDA-MB-435 [11] = assay: Induction of apoptosis in human MDA-MB-435 cells assessed as viable cells at 10 uM after 48 hrs using by annexin V and propidium iodide staining by flow cytometry relative to control; assay type: functional; settings: MDA-MB-435, 48 h, read-out: Activity; outline: as §2
NCI/ADR-RES = assay: Cytotoxicity against human NCI/ADR-RES cells after 72 hrs by MTT assay; assay type: functional, cell-based
MDA-MB-435 [12] = assay: Induction of apoptosis in human MDA-MB-435 cells assessed as apoptotic cells at 10 uM after 48 hrs using by annexin V and propidium iodide staining by flow cytometry relative to control; assay type: functional; outline: as §2
MDA-MB-435 [13] = assay: Induction of apoptosis in human MDA-MB-435 cells assessed as necrotic cells at 10 uM after 48 hrs using by annexin V and propidium iodide staining by flow cytometry relative to control; assay type: functional; outline: as §2
[14] = Octanol-water distribution coefficient, log P of the compound; assay type: physicochemical
MDA-MB-435 [15] = assay: Induction of apoptosis in human MDA-MB-435 cells assessed as necrotic cells at 10 uM after 24 hrs using by annexin V and propidium iodide staining by flow cytometry relative to control; assay type: functional; outline: as §2
MDA-MB-435 [16] = assay: Induction of apoptosis in human MDA-MB-435 cells assessed as pre-necrotic cells at 10 uM after 48 hrs using by annexin V and propidium iodide staining by flow cytometry relative to control; assay type: functional; outline: as §2
MDA-MB-435 [17] = assay: Induction of apoptosis in human MDA-MB-435 cells assessed as viable cells at 10 uM after 24 hrs using by annexin V and propidium iodide staining by flow cytometry relative to control; assay type: functional; settings: MDA-MB-435, 24 h, read-out: Activity; outline: as §2
MDA-MB-435 [18] = assay: Cell cycle arrest in human MDA-MB-435 cells assessed as accumulation at S phase at 5 uM after 24 hrs using propidium iodide staining by flow cytometry (reference value: 41%); assay type: functional
MDA-MB-435 [19] = assay: Cell cycle arrest in human MDA-MB-435 cells assessed as accumulation at S phase at 5 uM after 6 hrs using propidium iodide staining by flow cytometry (reference value: 41%); assay type: functional
MDA-MB-435 [20] = assay: Cell cycle arrest in human MDA-MB-435 cells assessed as accumulation at G2/M phase at 5 uM after 24 hrs using propidium iodide staining by flow cytometry (reference value: 9%); assay type: functional
MDA-MB-435 [21] = assay: Cell cycle arrest in human MDA-MB-435 cells assessed as accumulation at S phase at 5 uM after 12 hrs using propidium iodide staining by flow cytometry (reference value: 41%); assay type: functional
[22] = Elimination rate constant in mouse at 24 mg/kg, ip; assay type: ADME, organism-based; set-up: dose 24 mg/kg, route intraperitoneal; settings: in vivo
Outline: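 Mice received a single 24 mg/kg i.p. injection, with two mice per time point. Blood was drawn into heparinized syringes at set times between 0.5 and 24 h, and plasma was separated by centrifugation and stored at −80 °C. Plasma drug was quantified by validated LC-MS (lowest quantification level 1 ng/mL), and parameters were derived by noncompartmental analysis.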

MDA-MB-435 [23] = assay: Cell cycle arrest in human MDA-MB-435 cells assessed as accumulation at G0/G1 phase at 5 uM after 12 hrs using propidium iodide staining by flow cytometry (reference value: 50%); assay type: functional
MDA-MB-435 [24] = assay: Cell cycle arrest in human MDA-MB-435 cells assessed as accumulation at G0/G1 phase at 5 uM after 24 hrs using propidium iodide staining by flow cytometry (reference value: 50%); assay type: functional
MDA-MB-435 [25] = assay: Cell cycle arrest in human MDA-MB-435 cells assessed as accumulation at G0/G1 phase at 5 uM after 6 hrs using propidium iodide staining by flow cytometry (reference value: 50%); assay type: functional
MDA-MB-435 [26] = assay: Cell cycle arrest in human MDA-MB-435 cells assessed as accumulation at G2/M phase at 5 uM after 6 hrs using propidium iodide staining by flow cytometry (reference value: 9%); assay type: functional
MDA-MB-435 [27] = assay: Cell cycle arrest in human MDA-MB-435 cells assessed as accumulation at G2/M phase at 5 uM after 12 hrs using propidium iodide staining by flow cytometry (reference value: 9%); assay type: functional
MDA-MB-435 [28] = assay: Induction of apoptosis in human MDA-MB-435 cells assessed as decrease of caspase 9 protein expression at 1 uM after 24 to 72 hrs by Western blotting relative to control; assay type: functional
Outline: (§4)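 Cells were treated with 1 μM for 24–72 h and lysed in 50 mM Tris-HCl pH 7.5, 150 mM NaCl, 1% NP-40. Equal protein (BCA) was run on 10% tris-glycine SDS-PAGE and blotted to nitrocellulose. Membranes were blocked in 5% BSA/PBS for 1 h, probed overnight at 4 °C with anti-p53 or anti-caspase-9 (plus tubulin/GAPDH antibodies), and detected by HRP secondary with ECL imaging.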

MDA-MB-435 [29] = assay: Induction of apoptosis in human MDA-MB-435 cells assessed as up-regulation of p53 protein expression at 1 uM after 24 to 72 hrs by Western blotting; assay type: functional, cell-based; outline: as §4

Row | Structure (SMILES) | Activity (MDA-MB-435 [2]) | Activity (MDA-MB-435 [5]) | pIC50 (UMUC3) | pIC50 (MDA-MB-435 [6]) | Activity (MDA-MB-435 [7]) | pIC50 (HCT-116 [8]) | pIC50 (HCT-116 [9]) | pIC50 (HT-29) | Activity (MDA-MB-435 [10]) | pIC50 5637 | pIC50 (HEY) | viability at 10 µM (MDA-MB-435 [11]) | pIC50 (NCI/ADR-RES) | Activity (MDA-MB-435 [12]) | Activity (MDA-MB-435 [13]) | logP [14] | Activity (MDA-MB-435 [15]) | Activity (MDA-MB-435 [16]) | viability at 10 µM (MDA-MB-435 [17]) | further results
1 | C#CC(=O)N(c1cccc(C(F)(F)F)c1)C(C(=O)NC1CCCC1)c1cccc(OC)c1 (configuration not stated) | 1% | Active | < 4.70 | 5.20 | 2% | < 5.00 | 5.06 | 5.14 | Active | 6.22 | 5.28 | 52% | 6.70 | 1% | 37% | 3.7 | 4% | 10% | 93% | Activity (MDA-MB-435 [1]): Active; Activity (Mus musculus [3]): 29 g; Activity (Mus musculus [4]): Non-toxic
2 | C#CC(=O)N(c1ccc(-n2cnnn2)c(C)c1)C(C(=O)NC1CCCC1)c1ccccc1F (configuration not stated) | 1% | Active | 5.20 | 5.85 | 6% | 5.20 | 5.26 | 5.74 | Active | 6.15 | 5.82 | 11% | 6.00 | 3% | 62% | 3.91 | 27% | 24% | 66% | Activity (MDA-MB-435 [18]): 51%; Activity (MDA-MB-435 [19]): 51%; Activity (MDA-MB-435 [20]): 16%; Activity (MDA-MB-435 [21]): 51%; k el [22]: 5.72e-05 s⁻¹; Activity (MDA-MB-435 [23]): 36%; Activity (MDA-MB-435 [24]): 33%; Activity (MDA-MB-435 [25]): 40%; Activity (MDA-MB-435 [26]): 9%; Activity (MDA-MB-435 [27]): 13%
3 | C#CC(=O)N(c1cc(OC)cc(OC)c1)C(C(=O)NC1CCCCC1)c1ccc(OC)cc1 (configuration not stated) | 1% | Active | < 4.70 | 5.27 | 2% | 4.90 | 4.96 | 5.20 | Active | 5.66 | 5.36 | 53% | 6.52 | 3% | 35% | 2.54 | 2% | 9% | 95% | fold change (FC) (MDA-MB-435 [28]): 2; Activity (MDA-MB-435 [29]): Active
